Consider 17 compounds from ChEMBL document CHEMBL2157865, “Novel 3-substituted-1-aryl-5-phenyl-6-anilinopyrazolo[3,4-d]pyrimidin-4-ones: docking, synthesis and pharmacological evaluation as a potential anti-inflammatory agents” (Bioorg Med Chem Lett, 2012).

The test system of data set [1] is Rattus norvegicus. Put plainly: Antiinflammatory activity in Wistar albino rat assessed as inhibition of carrageenan-induced paw edema at 25 mg/kg, po after 3 hrs (reference value: 1.08 +/- 0.41%). The class given is functional.
The test system of data set [2] is Rattus norvegicus. Put plainly: Antiinflammatory activity in Wistar albino rat assessed as inhibition of carrageenan-induced paw edema at 25 mg/kg, po after 2 hrs (reference value: 1.11 +/- 0.02%). The format is functional.
Data set [3] deals with Rattus norvegicus. Put plainly: Antiinflammatory activity in Wistar albino rat assessed as inhibition of carrageenan-induced paw edema at 25 mg/kg, po after 1 hr (reference value: 0.85 +/- 0.01%). The format is functional. A general note: Carrageenan injected into the paw causes an acute inflammation.
Data set [4] relates to Rattus norvegicus. The data set can be described thus: Toxicity in Wistar albino rat assessed as ulcer index at 75 mg/kg/day, po administered for 4 days measured after 12 hrs fasting post-last dose. The class given is organism-based. More on the design: route oral. As to conditions: in vivo. In outline: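 Male Wistar albino rats, 170–200 g, six per group, with control and standard groups. Compounds suspended in 1% w/v Tween 80 in water and dosed orally at 75 mg/kg/day on all 4 days. Rats fasted 12 h after last dose, then decapitated. Stomach opened along greater curvature and washed with distilled water and Krebs solution. Gastric lesions counted and ulcer index calculated per Szelenyi and Thiemer.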

SMILES strings stand for the structures.

As usually defined, the inhibition in vivo is the change of the read-out against control, counted positive when it falls. `NS(=O)(=O)c1ccc(-n2nc(Nc3ccc(Cl)cc3)c3c(=O)n(-c4ccccc4)c(Nc4ccccc4)nc32)cc1`: the inhibition in vivo at 25 mg/kg was determined as 38.3% in the data set with Rattus norvegicus [1], 56.3% with Rattus norvegicus [2] and 69.8% with Rattus norvegicus [3].

`Cc1ccc(Nc2nn(-c3ccc([N+](=O)[O-])cc3)c3nc(Nc4ccccc4)n(-c4ccccc4)c(=O)c23)cc1`: the figures for the inhibition in vivo at 25 mg/kg in the data set on Rattus norvegicus [1], in the data set with Rattus norvegicus [2] and in the data set with Rattus norvegicus [3] were 30.2%, 39.8% and 46.6%, respectively. Besides, the UI in the data set on Rattus norvegicus [4] amounted to 16.72.

Turning to `NS(=O)(=O)c1ccc(-n2nc(Nc3ccc([N+](=O)[O-])cc3)c3c(=O)n(-c4ccccc4)c(Nc4ccccc4)nc32)cc1`, the inhibition in vivo at 25 mg/kg with Rattus norvegicus [1] is 39.1%; in the data set on Rattus norvegicus [2] it was 55.3%; in the data set with Rattus norvegicus [3], 67%.

Turning to `CSc1nn(-c2ccccc2)c2nc(Nc3ccccc3)n(-c3ccccc3)c(=O)c12`, the inhibition in vivo at 25 mg/kg amounted to 25.4% in the data set with Rattus norvegicus [1], 36.6% with Rattus norvegicus [2] and 46.1% in the data set with Rattus norvegicus [3]. Besides, the UI in the data set on Rattus norvegicus [4] is recorded as 4.66.

As to `O=c1c2c(Nc3ccccc3)nn(-c3ccccc3)c2nc(Nc2ccccc2)n1-c1ccccc1`, the inhibition in vivo at 25 mg/kg in the data set with Rattus norvegicus [1] came out at 17.1%; with Rattus norvegicus [2] it was 43.4%; in the data set on Rattus norvegicus [3] it was 48.1%.

In the case of `O=C([O-])Cc1ccccc1Nc1c(Cl)cccc1Cl.[Na+]` [DICLOFENAC SODIUM], the figures for the inhibition in vivo at 25 mg/kg in the data set on Rattus norvegicus [1], in the data set with Rattus norvegicus [2] and in the data set on Rattus norvegicus [3] were 42.8%, 57.2% and 75.8%, respectively. Besides, in the data set with Rattus norvegicus [4], the UI amounted to 39.17.

Consider `Cc1ccc(-c2cc(C(F)(F)F)nn2-c2ccc(S(N)(=O)=O)cc2)cc1` [CELECOXIB], for which the inhibition in vivo at 25 mg/kg with Rattus norvegicus [1] turned out to be 39.6%; in the data set on Rattus norvegicus [2] it was 58.6%; in the data set with Rattus norvegicus [3], 78.1%. For the same compound, the UI in the data set with Rattus norvegicus [4] was determined as 9.58.

As to `Cc1ccc(Nc2nn(-c3ccccc3)c3nc(Nc4ccccc4)n(-c4ccccc4)c(=O)c23)cc1`, the inhibition in vivo at 25 mg/kg was 32.9% in the data set with Rattus norvegicus [1], 53.4% with Rattus norvegicus [2] and 55.7% in the data set on Rattus norvegicus [3]. The UI with Rattus norvegicus [4] came to 3.2.

On to `NS(=O)(=O)c1ccc(-n2nc(Nc3ccccc3)c3c(=O)n(-c4ccccc4)c(Nc4ccccc4)nc32)cc1`, for which the figures for the inhibition in vivo at 25 mg/kg in the data set with Rattus norvegicus [1], in the data set with Rattus norvegicus [2] and in the data set on Rattus norvegicus [3] were 39.6%, 54.8% and 60.2%, respectively.

Take `O=c1c2c(Nc3ccc(Cl)cc3)nn(-c3ccc([N+](=O)[O-])cc3)c2nc(Nc2ccccc2)n1-c1ccccc1`: the inhibition in vivo at 25 mg/kg in the data set with Rattus norvegicus [1] was 20.6%; with Rattus norvegicus [2], 39%; in the data set with Rattus norvegicus [3], 39.6%.

Turning to `O=c1c2c(Nc3ccc([N+](=O)[O-])cc3)nn(-c3ccc([N+](=O)[O-])cc3)c2nc(Nc2ccccc2)n1-c1ccccc1`, the inhibition in vivo at 25 mg/kg came out at 16.8% in the data set with Rattus norvegicus [1], 19.4% in the data set on Rattus norvegicus [2] and 23.9% in the data set on Rattus norvegicus [3].

Turning to `CSc1nn(-c2ccc([N+](=O)[O-])cc2)c2nc(Nc3ccccc3)n(-c3ccccc3)c(=O)c12`, the inhibition in vivo at 25 mg/kg was found to be 26.6% in the data set with Rattus norvegicus [1], 37.7% in the data set with Rattus norvegicus [2] and 42.1% in the data set with Rattus norvegicus [3]. Further, the UI in the data set on Rattus norvegicus [4] is given as 7.5.

For `O=c1c2c(Nc3ccc(Cl)cc3)nn(-c3ccccc3)c2nc(Nc2ccccc2)n1-c1ccccc1`, the values for the inhibition in vivo at 25 mg/kg with Rattus norvegicus [1], with Rattus norvegicus [2] and with Rattus norvegicus [3] were 28.6%, 44% and 47.5%, respectively.

`O=c1c2c(Nc3ccccc3)nn(-c3ccc([N+](=O)[O-])cc3)c2nc(Nc2ccccc2)n1-c1ccccc1`: the inhibition in vivo at 25 mg/kg in the data set on Rattus norvegicus [1] worked out at 14.1%; in the data set with Rattus norvegicus [2], 40.8%; in the data set with Rattus norvegicus [3] it was 43.9%.

For the compound `CSc1nn(-c2ccc(S(N)(=O)=O)cc2)c2nc(Nc3ccccc3)n(-c3ccccc3)c(=O)c12`, the inhibition in vivo at 25 mg/kg in the data set with Rattus norvegicus [1] was 35.2%; in the data set with Rattus norvegicus [2], 54.1%; with Rattus norvegicus [3], 68.8%. Besides, in the data set on Rattus norvegicus [4], the UI is reported as 7.83.

Take `Cc1ccc(Nc2nn(-c3ccc(S(N)(=O)=O)cc3)c3nc(Nc4ccccc4)n(-c4ccccc4)c(=O)c23)cc1`: the values for the inhibition in vivo at 25 mg/kg in the data set with Rattus norvegicus [1], with Rattus norvegicus [2] and in the data set with Rattus norvegicus [3] were 43.7%, 63.4% and 77%, respectively. In the data set with Rattus norvegicus [4], the UI worked out at 9.5.

On to `O=c1c2c(Nc3ccc([N+](=O)[O-])cc3)nn(-c3ccccc3)c2nc(Nc2ccccc2)n1-c1ccccc1`, for which the inhibition in vivo at 25 mg/kg with Rattus norvegicus [1] was 15.1%; with Rattus norvegicus [2], 29%; with Rattus norvegicus [3], 29.4%.
